Measured values of several laboratories.
Each line is one published result; the experiments were not run side by side. pIC50: −log10 of the molar value.
LCK: Tyrosine-protein kinase Lck (LCK, Homo sapiens, UniProt P06239)
AKR1B1: Aldo-keto reductase family 1 member B1 (AKR1B1, Homo sapiens, UniProt P15121)
LATS2: Serine/threonine-protein kinase LATS2 (LATS2, Homo sapiens, UniProt Q9NRM7)

SMILES | target | assay | pIC50
O=C(NC1CCC2(CCCC2)CC1)c1ccc(-c2ccccc2)cc1 | Transient receptor potential cation channel subfamily M member 8 (TRPM8, Homo sapiens, UniProt Q7Z2W7) | ion current, patch clamp | 6.97
Nc1cnccc1Nc1ccc(Cl)c(Cl)c1 | Endonuclease 8-like 1 (NEIL1, Homo sapiens, UniProt Q96FI4) | enzyme activity, inhibitor | < 4.00
Cc1cc(-c2cc(O)ccc2Cl)cc2nnc(Nc3ccc(OCCN4CCCC4)cc3)nc12 | LCK | cell-free assay | 9.53
COc1cc(/C=N/NC(=S)N/N=C/c2ccc(N(C)C)cc2)ccc1Oc1ccnc2cc(Cl)ccc12 | AKR1B1 | enzyme activity, inhibitor, absorbance | 4.98
OC1(c2ccc(-c3ccnc4[nH]cc(F)c34)cc2)CCCNCC1 (stereo not drawn) | LATS2 | enzyme activity, inhibitor, radiometric | 7.92
COc1cc(/C=N/NC(=S)NN=Cc2ccc([N+](=O)[O-])o2)ccc1Oc1ccnc2cc(Cl)ccc12 | AKR1B1 | enzyme activity, inhibitor, absorbance | 5.11
Cc1cc(-c2ccnc3[nH]cc(F)c23)cc(F)c1[C@@]1(O)[C@H](C)CN(C(=O)CN)C[C@@H]1C | LATS2 | enzyme activity, inhibitor, radiometric | 8.59
C=CC(=O)N1CCN(c2nc(=O)n(-c3c(C)ccnc3C(C)C)c3nc(-c4c(O)cccc4F)c(F)cc23)[C@@H](C)C1 | GTPase HRas (HRAS, Homo sapiens, UniProt P01112, C181S/C184S/C186S/G12C) | enzyme activity, inhibitor | 7.06
COc1c(Cl)cccc1Nc1c(-c2ccncc2OC[C@@H]2COCCO2)[nH]c2c1C(=O)NCC2 | LCK | enzyme activity, inhibitor, TR-FRET | 5.95
COc1cc(/C=N/NC(=S)N/N=C/c2ccc(F)cc2)ccc1Oc1ccnc2cc(Cl)ccc12 | AKR1B1 | enzyme activity, inhibitor, absorbance | 4.71
O=C(O[C@@H]1[C@@H](O)[C@H](Oc2cc(O)c3c(c2)O[C@H](c2ccccc2)CC3=O)O[C@@H]2COC(=O)c3cc(O)c(O)c(O)c3-c3c(cc(O)c(O)c3O)C(=O)O[C@@H]12)c1cc(O)c(O)c(O)c1 | Thioredoxin domain-containing protein 5 (TXNDC5, Homo sapiens, UniProt Q8NBS9) | enzyme activity, inhibitor, fluorescence | 5.41
CC1CNCCC1(O)c1ccc(-c2ccnc3[nH]cc(F)c23)cc1 (stereo not drawn) | LATS2 | enzyme activity, inhibitor, radiometric | 8.25
COc1cc(/C=N/NC(=S)N/N=C/c2ccc(Br)cc2)ccc1Oc1ccnc2cc(Cl)ccc12 | AKR1B1 | enzyme activity, inhibitor, absorbance | 5.05
Cc1cc(-c2ccnc3[nH]cc(F)c23)cc(F)c1[C@@]1(O)[C@H](C)CN(C2CCS(=O)(=O)CC2)C[C@@H]1C | LATS2 | target engagement in cells, BRET | 7.44
COc1cc(/C=N/NC(=S)N/N=C/c2ccc(Cl)cc2)ccc1Oc1ccnc2cc(Cl)ccc12 | AKR1B1 | enzyme activity, inhibitor, absorbance | 4.83
